PGC1a acetyl inh: PGC1a acetylation modulation, inhibitor mode; U2OS PGC1a acetylation, AlphaScreen anti-acetyl-lysine; with virally co-expressed GCN5 acetyltransferase; AID 651687; 0.17% of 350,000 active; inhibition, % at 15.6 µM;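 active = every replicate shows inhibition of at least 40%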;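 note: 0% = neutral control wells and 100% = positive control wells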
EWS-Fli block: EWS/Fli transcriptional activity inhibition | A673 NR0B1-luciferase reporter, viability-normalised | inhibition, % at 12.6 µM | 0.67% of 350,000 active | AID 651661;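 active = mean inhibition of at least 50% after viability correction, with every replicate also passing that limit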;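 note: firefly luciferase signal divided by Alamar Blue viability fluorescence both relative to DMSO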
FN deposit inh: fibronectin deposition inhibition; AH1F fibroblasts, Alexa488-fibronectin deposition fluorescence, overnight; inhibition, % at 12.6 µM; 0.086% of 350,000 active;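 active = mean inhibition across replicates of 30% or more, regardless of how many single replicates reach that level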;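 note: positive control wells lacked labelled fibronectin entirely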
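Assay system: AH1F fibroblasts / Quantity: 10000 cells per well / Medium: DMEM plus 2% serum, read in PBS / Reagent: labelled fibronectin 24 nM / Dosing: single dose, pinned / Times: 1 h cell attachment, overnight exposure to compound and label / Signal: fluorescence, ex 485 nm, em 525 nm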
Env fusion inh: blocks HIV Env-driven cell-cell fusion; 1.1% of 360,000 active; HeLa-JRFL Env/CEM21 cell fusion, luciferase; inhibition, % at 12.3 µM;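 active = mean replicate inhibition score of at least 50 and every replicate individually at or above 50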;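 note: 0% = plate neutral controls and 100% = maraviroc near 300 nM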
PAX8 reporter: lowers PAX8-driven luciferase in RMG-I cells; AID 652154; inhibition, % at 12.6 µM; RMG-I TPO-luciferase reporter, SteadyGlo, 24 h; 1.2% of 360,000 active;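 active = mean replicate inhibition at least 60% with every replicate also reaching 60%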;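 note: luciferase light reporting Pax8 driven TPO promoter activity; plate controls were median of neutral control wells for no effect and mitoxantrone controls for full effect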
F508del corr: CFTR F508del correction in bronchial cells. CFBE cells, YFP halide quenching; stimulated with forskolin plus potentiator P3; % fluorescence drop versus neutral controls. activity (quench increase), % at 7.58 µM. 0.36% of 350,000 active. AID 720511;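 active = mean added fluorescence quench of at least 8% versus neutral control, with both replicates also reaching 8%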;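 note: cells transiently co-express mutant CFTR-F508del with the halide-sensitive YFP; corrector assay measuring rescue of mutant channel to the surface after 24 h compound exposure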
* hit, by the source's call; i = inactive; ? = inconclusive; / = not tested or not shown; [ ] = dose if it differs, or a comment. Most compounds without a hit are left out; they make up all but 2.3% or so of the library.

SMILES | PGC1a acetyl inh | EWS-Fli block | FN deposit inh | Env fusion inh | PAX8 reporter | F508del corr
COc1ccc(-n2nc([N+](=O)[O-])c(=NCCc3ccccc3)n2O)cc1 | / | -10 | 4 | / | 94* | 1
C[C@H](CO)N1C[C@H](C)[C@H](CN(C)Cc2ccccc2)Oc2cc(-c3ccccc3)ccc2S1(=O)=O | -9 | 15 | 9 | 79*[16.7 µM] | / | 0
C[C@H]1CN([C@@H](C)CO)C(=O)c2cc(C#CCN(C)C)cnc2O[C@H]1CN(C)C(=O)CCN1CCCCC1 | 0 | -11 | -2 | 3[16.7 µM] | -3 | /
CCN(CC)c1ccc(C(=O)NNC(=O)CCl)cc1 | 20 | 16 | 8 | 18 | -9 | -2
Cc1cccc(-c2ccc([C@H]3[C@H](CO)N4CCCCN(S(=O)(=O)c5cccc(C)c5)C[C@@H]34)cc2)c1 | 9 | 22 | / | / | ? | -10
C[C@@H]1CN([C@H](C)CO)C(=O)c2cc(NS(C)(=O)=O)ccc2O[C@@H]1CN(C)S(=O)(=O)c1ccccc1 | -11 | -3 | / | 18[16.7 µM] | / | 0
CO[C@@H]1CN(C)C(=O)c2cc(NC(=O)C3CC3)ccc2OC[C@H](C)N(Cc2cccnc2)C[C@H]1C | / | -4 | -10 | / | 14 | 0
O=C(NC1CCCCC1)C(c1ccc2ncccc2c1)N(Cc1ccc(F)cc1)C(=O)c1ccc2c(c1)OCCO2 (stereo not drawn) | -9 | 10 | / | / | / | 0
CC(C)CC#Cc1ccc([C@@H]2[C@@H](CO)N3CCCCN(C(=O)c4ccc5c(c4)OCO5)C[C@H]23)cc1 | 4 | -11 | / | / | -2 | 1
C[C@H](CO)N1C[C@H](C)[C@@H](CN(C)C(=O)Cc2ccccc2)Oc2ncc(-c3ccc(F)cc3)cc2C1=O | -18 | 3 | / | 44[16.7 µM] | / | -1
CCOc1ccc(-c2ccc(SC)nn2)cc1 | / | 79* | / | -2 | 75* | -3
Cc1ccc(-c2ccc3c(c2)O[C@@H](CN(C)C(=O)Nc2ccc(F)cc2)[C@@H](C)CN([C@H](C)CO)S3(=O)=O)cc1 | -5 | 8 | 20 | 7[16.7 µM] | / | 8.5*
CCc1cccc(NC(=O)C2CCN(S(=O)(=O)c3ccc4c(c3)CC(C)N4C(C)=O)CC2)c1 (stereo not drawn) | 1 | 19 | 6 | 68* | 13 | 0
CO[C@H]1CN(C)C(=O)c2ccc(NC(=O)C3CCCC3)cc2OC[C@H](C)N(S(C)(=O)=O)C[C@H]1C | -1 | -2 | 2 | -9[16.7 µM] | / | -3
O=C(Nc1ccc(O)c(-c2nc3ccccc3o2)c1)C1(c2ccc(Cl)cc2)CCCC1 | / | / | 13 | 31 | 15 | /
NS(=O)(=O)c1cc(C(=O)O)cc(N2CCCC2)c1Oc1ccccc1 | 10 | -14 | 2 | 11 | -16 | -1
C[C@H]1CN([C@@H](C)CO)C(=O)c2cccc(NC(=O)NC3CCCCC3)c2O[C@H]1CN(C)Cc1ccc(Cl)c(Cl)c1 | -1 | 11 | / | -72[16.7 µM] | / | 2
C[C@@]12C(=O)Nc3ccc(Br)cc3C(=O)N1[C@H]1c3cc(Br)ccc3OC[C@@H]1[C@@H]2c1ccccc1 | / | 10 | -2 | 63* | 31 | 2
CCCN1C[C@@H](C)[C@@H](OC)CN(C)C(=O)c2ccc(NC(=O)C3CC3)cc2OC[C@H]1C | 8 | 7 | 15 | / | -5 | 0
O=C(c1ccc(F)cc1)N1CCCCN2[C@H](CO)[C@@H](c3ccc(-c4ccc(F)cc4)cc3)[C@H]2C1 | 12 | -10 | / | / | 0 | -1
CCN1[C@@H]2Cn3c(ccc(C4=CCCCC4)c3=O)[C@H]1[C@@H](C(=O)NCCOC)[C@@H]2CO | / | 2 | / | -7[16.7 µM] | / | /
O=C(c1cccc(F)c1)N1CC[C@@H]2[C@H](CO)Nc3ccc(-c4ccccc4F)cc3[C@@H]21 | -6 | 11 | -6 | / | -1 | 11*
N#C[C@H]1[C@H](c2ccc(C#CC3CCCCC3)cc2)[C@@H](CO)N1S(=O)(=O)c1ccccc1 | 15 | 9 | -8 | 7[16.7 µM] | 68* | -2
CC1CCCN(S(=O)(=O)c2ccc(C(=O)Nc3sc4c(c3C(N)=O)CCN(C)C4)cc2)C1 (stereo not drawn) | / | 56* | 0 | 7 | 19 | 2
O=C(Nc1ncc(Cc2ccc(SC(F)F)cc2)s1)c1ccc(OC(F)F)cc1 | / | 53* | 16 | -9 | ? | /
SMILES | PGC1a acetyl inh | EWS-Fli block | FN deposit inh | Env fusion inh | PAX8 reporter | F508del corr
C[C@@H]1CN([C@@H](C)CO)C(=O)c2cc(NC(=O)NC3CCCCC3)ccc2O[C@@H](C)CCCCO[C@@H]1CN(C)S(=O)(=O)c1ccc(F)cc1 | -3 | 8 | -5 | -4[16.7 µM] | 5 | 1
N#C/C(=C\C=C\c1ccccc1[N+](=O)[O-])C(=O)NCc1ccccc1 | -128 | 42 | 8 | -254 | 65* | -10
O=C(C[C@H]1CC[C@H](NC(=O)CC2CC2)[C@@H](CO)O1)NCc1ccccc1 | -4 | -3 | / | / | / | 0
Cc1ccc2[nH]c(C(=O)N/N=C/c3ccccc3O)c(C)c2c1 | / | -74 | / | 15 | -8 | 8.4*
CCN1CCN(C(c2cccnc2)c2c(NC(=O)c3ccco3)sc(C)c2C)CC1 (stereo not drawn) | -5 | 4 | 7 | / | 8 | -2
CCCNC(=O)C[C@@H]1CC[C@@H]2[C@@H](COc3ccc(NC(=O)NCC)cc3C(=O)N2C)O1 | -1 | 5 | -9 | 2[16.7 µM] | -11 | -2
C[C@@H]1CN([C@H](C)CO)C(=O)c2cccc(NC(=O)c3ccncc3)c2O[C@@H]1CN(C)CC1CC1 | -3 | 1 | / | 2[16.7 µM] | 0 | -1
O=C(C1CCC1)N1CC(=O)N2[C@H](CO)[C@H](c3ccc(C#CCc4ccccc4)cc3)[C@H]2C1 | -19 | -5 | -4 | / | 83* | 3
O=C(Nc1ccccc1)N1CCCCN2[C@H](CO)[C@H](c3ccc(-c4ccccc4F)cc3)[C@H]2C1 | 0 | 19 | 5 | / | -6 | -1
COCCn1c(C)cc(C2=NNC(=NC3CC3)SC2)c1C | / | 90* | 4 | 57* | 102* | -4
O=S(=O)(c1ccccc1)N(CC1CO1)c1cc(Cl)ccc1Cl (stereo not drawn) | -1 | 15 | 0 | -4 | -17 | 1
O=C1/C(=C/c2cccc(Br)c2)SC(=S)N1CCC(=O)N(CCO)c1ccccc1 | 4 | 7 | 12 | 10 | 90* | 2
C[C@@H]1CN([C@@H](C)CO)C(=O)Cc2cc(NC(=O)c3ccncc3)ccc2O[C@@H]1CN(C)C(=O)Nc1ccccc1 | -1 | -133 | / | / | -16 | 0
Cc1ccccc1Cn1c(=O)n(-c2ccccc2)c(=O)c2ccc(C(=O)NCc3ccco3)cc21 | 2 | -4 | -2 | 19 | -15 | 1
Cc1ccccc1-c1ccc([C@H]2[C@@H](CO)N3CCCCN(C(=O)Nc4cccc(F)c4)C[C@H]23)cc1 | -43 | 67* | / | / | 100* | -3
O=C(Nc1ccc(Cl)cc1)Nc1csc([N+](=O)[O-])c1 | 11 | -2 | -13 | 49 | 72* | -2
O=C(C[C@H]1C[C@@H]2c3cc(NS(=O)(=O)c4ccc(F)cc4)ccc3O[C@@H]2[C@H](CO)O1)NCCc1ccccc1 | -10 | -4 | / | 75*[16.7 µM] | -5 | 0
O=C(Nc1ccc(SC(F)F)cc1)C12CCC(CC1)C2 | 6 | -79 | -4 | -8 | -61 | -1

Compound activity deposited in PubChem BioAssay by Broad Institute.
